Measurements as given in ChEMBL document CHEMBL5038594, “Structural Fine-Tuning of Desmuramylpeptide NOD2 Agonists Defines Their In Vivo Adjuvant Activity” (J Med Chem, 2021).
The source made the active and inactive calls. The rule behind the calls is not given here.

Tests used:
[1] = molecular target: T1, Nucleotide-binding oligomerization domain-containing protein 1 (Homo sapiens) (UniProt Q9Y239); assay: Agonist activity at NOD1 in HEK-Blue hNOD2 cells assessed as increase in NFkappaB transactivation-mediated SEAP activity measured after 18 hrs by spectrophotometric method; assay type: cell-based; conditions: HEK-Blue hNOD1, in the assay text read “HEK-Blue hNOD1 cells” for “HEK-Blue hNOD2 cells”
T1 sequence (whole entry): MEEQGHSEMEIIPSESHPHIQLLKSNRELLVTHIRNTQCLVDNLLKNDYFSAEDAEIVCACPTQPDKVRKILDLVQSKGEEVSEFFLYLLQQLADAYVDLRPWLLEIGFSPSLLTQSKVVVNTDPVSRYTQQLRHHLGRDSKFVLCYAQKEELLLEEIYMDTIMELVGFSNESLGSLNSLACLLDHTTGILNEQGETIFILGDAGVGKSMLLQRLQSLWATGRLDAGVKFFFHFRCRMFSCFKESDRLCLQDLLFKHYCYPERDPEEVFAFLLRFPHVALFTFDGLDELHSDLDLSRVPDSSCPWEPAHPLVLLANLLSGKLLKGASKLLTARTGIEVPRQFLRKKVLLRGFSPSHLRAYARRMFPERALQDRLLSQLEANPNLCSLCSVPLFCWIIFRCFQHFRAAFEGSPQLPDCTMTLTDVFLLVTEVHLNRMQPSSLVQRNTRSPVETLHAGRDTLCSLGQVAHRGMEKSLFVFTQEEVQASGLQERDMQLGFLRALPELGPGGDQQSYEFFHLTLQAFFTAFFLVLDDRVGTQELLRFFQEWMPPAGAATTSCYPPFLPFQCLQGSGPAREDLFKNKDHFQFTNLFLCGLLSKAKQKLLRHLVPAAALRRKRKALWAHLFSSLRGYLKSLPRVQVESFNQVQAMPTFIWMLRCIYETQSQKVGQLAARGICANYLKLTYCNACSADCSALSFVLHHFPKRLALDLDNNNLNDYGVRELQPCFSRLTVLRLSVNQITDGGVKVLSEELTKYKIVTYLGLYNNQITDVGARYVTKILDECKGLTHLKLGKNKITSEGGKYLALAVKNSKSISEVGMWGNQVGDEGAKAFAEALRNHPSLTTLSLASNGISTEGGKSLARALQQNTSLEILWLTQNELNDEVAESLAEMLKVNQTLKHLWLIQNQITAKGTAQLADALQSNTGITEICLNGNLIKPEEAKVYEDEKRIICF
Summary of the method: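 Counter-screen in HEK-Blue NOD1 cells (HEK293 stably expressing human NOD1 plus an NF-κB-inducible SEAP reporter), seeded at 2.5 × 10^5 cells/mL in HEK-Blue detection medium. Compounds at 2 μM versus 0.1% DMSO vehicle, 18 h at 37 °C, 5% CO2. SEAP read as absorbance at 630 nm. Duplicates, at least two independent experiments.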

[2] = Cytotoxicity against HEK-Blue hNOD2 cells assessed as reduction in metabolic activity at 20 uM incubated for 18 hrs by MTS assay; assay type: toxicity, cell-based; conditions: human, hek-blue hnod2, 18 h
Summary of the method: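 HEK-Blue NOD2 cells, 40 000 per well, exposed to 20 μM compound or 0.1% DMSO for 18 h at 37 °C, 5% CO2. Metabolic activity measured by MTS (CellTiter 96 AQueous One) reagent. Duplicates, two independent biological replicates.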

PBMC [3] = assay: Immunostimulatory activity in human PBMC cells assessed as increase in LPS-induced IL-6 production at 2 uM incubated for 18 hrs by flow cytometry analysis; assay type: functional, cell-based
Summary of the method: (§1)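 Human PBMCs from healthy donors, 1 × 10^6 cells/mL in RPMI 1640 with 10% FBS, treated with 2 μM compound or 0.1% DMSO, without or with LPS 10 ng/mL, for 18 h at 37 °C. Supernatant cytokines quantified by cytometric bead array (human inflammatory panel) on a flow cytometer against recombinant standards. Four independent donors. Repeated-measures one-way ANOVA with Dunnett.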

PBMC [4] = assay: Immunostimulatory activity in human PBMC cells assessed as increase in IL-6 production at 2 uM incubated for 18 hrs by flow cytometry analysis; assay type: functional, cell-based; summary of the method: as §1
PBMC [5] = assay: Immunostimulatory activity in human PBMC cells assessed as increase in LPS-induced IL-8 production at 2 uM incubated for 18 hrs by flow cytometry analysis; assay type: functional, cell-based; summary of the method: as §1
PBMC [6] = assay: Immunostimulatory activity in human PBMC cells assessed as increase in LPS-induced TNF-alpha production at 2 uM incubated for 18 hrs by flow cytometry analysis; assay type: functional, cell-based; summary of the method: as §1
PBMC [7] = assay: Immunostimulatory activity in human PBMC cells assessed as increase in TNF-alpha production at 2 uM incubated for 18 hrs by flow cytometry analysis; assay type: functional, cell-based; summary of the method: as §1
PBMC [8] = assay: Immunostimulatory activity in human PBMC cells assessed as increase in IL-8 production at 2 uM incubated for 18 hrs by flow cytometry analysis; assay type: functional, cell-based; summary of the method: as §1
PBMC [9] = assay: Immunostimulatory activity in human PBMC cells assessed as increase in IL-1beta production at 2 uM incubated for 18 hrs by flow cytometry analysis; assay type: functional, cell-based; summary of the method: as §1
PBMC [10] = assay: Immunostimulatory activity in human PBMC cells assessed as increase in LPS-induced IL-1beta production at 2 uM incubated for 18 hrs by flow cytometry analysis; assay type: functional, cell-based; summary of the method: as §1

Row | Activity [1] | Structure (SMILES) | Activity [2] | also measured
1 | inactive | CONC(=O)CC[C@@H](NC(=O)[C@@H](NC(=O)CNC(=O)/C=C/c1ccc(O)c(OC)c1)C(C)C)C(=O)OC(C)(C)C | Non-Toxic | –
2 | inactive | CCOC(=O)CC[C@@H](NC(=O)[C@@H](NC(=O)CNC(=O)C1CC1c1ccc(OC)c(OC)c1)C(C)C)C(=O)OCC (some centres undefined) | Non-Toxic | –
3 | inactive | CCOC(=O)CC[C@@H](NC(=O)[C@@H](NC(=O)CNC(=O)/C=C/c1ccc([N+](=O)[O-])cc1)C(C)C)C(=O)OCC | Non-Toxic | –
4 | inactive | CCCCCCCCCCCC(=O)Oc1ccc(/C=C/C(=O)NCC(=O)N[C@H](C(=O)N[C@H](CCC(=O)OC2CCCC2)C(=O)OC2CCCC2)C(C)C)cc1OC | Non-Toxic | –
5 | inactive | CCOC(=O)CC[C@@H](NC(=O)[C@H](COCc1ccccc1)NC(=O)CNC(=O)/C=C/c1ccc(O)c(OC)c1)C(=O)OCC | Non-Toxic | –
6 | inactive | CCOC(=O)CC[C@@H](NC(=O)[C@@H](NC(=O)CNC(=O)[C@@H]1C[C@H]1c1ccc(F)c(F)c1)C(C)C)C(=O)OCC | Non-Toxic | –
7 | inactive | CCOC(=O)CC[C@@H](NC(=O)[C@@H](NC(=O)CNC(=O)/C=C/c1ccc(OC(C)=O)c(OC)c1)C(C)C)C(=O)OCC | Non-Toxic | Activity (PBMC [3]): Active; Activity (PBMC [4]): Active; Activity (PBMC [5]): Active; Activity (PBMC [6]): Active; Activity (PBMC [7]): Active; Activity (PBMC [8]): Active; Activity (PBMC [9]): Active; Activity (PBMC [10]): Active
8 | inactive | CCOC(=O)CC[C@@H](NC(=O)[C@@H](NC(=O)CNC(=O)C1CC1c1ccc(F)c(F)c1)C(C)C)C(=O)OCC (some centres undefined) | Non-Toxic | –
9 | inactive | CCCCCCCCCCCCCCCCCC(=O)NCCCC[C@H](NC(=O)CC[C@@H](NC(=O)[C@@H](NC(=O)CNC(=O)/C=C/c1ccc(O)c(OC)c1)C(C)C)C(=O)OCC)C(=O)OC | Non-Toxic | –
10 | inactive | COc1cc(/C=C/C(=O)NCC(=O)N[C@H](C(=O)N[C@H](CCC(=O)N2CCCC2)C(=O)OC(C)(C)C)C(C)C)ccc1O | Non-Toxic | –
11 | inactive | CCCCNC(=O)CC[C@@H](NC(=O)[C@@H](NC(=O)CNC(=O)/C=C/c1ccc(O)c(OC)c1)C(C)C)C(=O)NCCCC | Non-Toxic | –
12 | inactive | CCOC(=O)CC[C@@H](NC(=O)[C@@H](NC(=O)CNC(=O)/C=C/c1ccc(OC)c(OC)c1)C(C)C)C(=O)OCC | Non-Toxic | –
13 | inactive | COc1cc(/C=C/C(=O)NCC(=O)N[C@H](C(=O)N[C@H](CCC(=O)OC2CCCC2)C(=O)OC2CCCC2)C(C)C)ccc1OC(C)=O | Non-Toxic | –
14 | inactive | CCNC(=O)CC[C@@H](NC(=O)[C@@H](NC(=O)CNC(=O)/C=C/c1ccc(O)c(OC)c1)C(C)C)C(=O)NCC | Non-Toxic | –
15 | inactive | CCOC(=O)CC[C@@H](NC(=O)[C@H](CO)NC(=O)CNC(=O)/C=C/c1ccc(O)c(OC)c1)C(=O)OCC | Non-Toxic | –
16 | inactive | CCOC(=O)CC[C@@H](NC(=O)[C@@H](NC(=O)CNC(=O)[C@H]1C[C@@H]1c1ccc(F)c(F)c1)C(C)C)C(=O)OCC | Non-Toxic | –
17 | inactive | COc1cc(/C=C/C(=O)NCC(=O)N[C@H](C(=O)N[C@H](CCC(=O)OC(C)(C)C)C(=O)N2CCCC2)C(C)C)ccc1O | Non-Toxic | –

Row | Activity [1] | Structure (SMILES) | Activity [2] | also measured
18 | inactive | CCOC(=O)CC[C@@H](NC(=O)[C@@H](NC(=O)CNC(=O)/C=C/c1ccc(O)c(O)c1)C(C)C)C(=O)OCC | Non-Toxic | –
19 | inactive | COc1cc(/C=C/C(=O)NCC(=O)N[C@H](C(=O)N[C@H](CCC(=O)OC(C)(C)C)C(=O)N(C)OC)C(C)C)ccc1O | Non-Toxic | –
20 | inactive | CCOC(=O)CC[C@@H](NC(=O)[C@@H](NC(=O)CNC(=O)CCc1ccc(O)c(OC)c1)C(C)C)C(=O)OCC | Non-Toxic | –
21 | inactive | CCOC(=O)CC[C@@H](NC(=O)[C@@H](NC(=O)CNC(=O)/C=C/c1ccc(O)c(OC)c1)[C@@H](C)O)C(=O)OCC | Non-Toxic | –
22 | inactive | COc1cc(/C=C/C(=O)NCC(=O)N[C@H](C(=O)N[C@H](CCC(=O)N(C)OC)C(=O)OC(C)(C)C)C(C)C)ccc1O | Non-Toxic | –
23 | inactive | CCOC(=O)CC[C@@H](NC(=O)[C@@H](NC(=O)CNC(=O)/C=C/c1ccc(C(C)C)cc1)C(C)C)C(=O)OCC | Non-Toxic | –
24 | inactive | COc1cc(/C=C/C(=O)NCC(=O)N[C@H](C(=O)N[C@H](CCC(=O)OC(C)(C)C)C(=O)OC(C)(C)C)C(C)C)ccc1O | Non-Toxic | –
25 | inactive | CCOC(=O)CC[C@@H](NC(=O)[C@@H](NC(=O)CNC(=O)CCCc1ccc(O)c(OC)c1)C(C)C)C(=O)OCC | Non-Toxic | –
26 | inactive | CCCCNC(=O)CC[C@@H](NC(=O)[C@@H](NC(=O)CNC(=O)/C=C/c1ccc(O)c(OC)c1)C(C)C)C(=O)OC(C)(C)C | Non-Toxic | –
27 | inactive | CCCCCCCCCCCCCCCCCCOC(=O)CC[C@@H](NC(=O)[C@@H](NC(=O)CNC(=O)/C=C/c1ccc(O)c(OC)c1)C(C)C)C(=O)OCCCCCCCCCCCCCCCCCC | Non-Toxic | –
28 | inactive | CCOC(=O)CC[C@@H](NC(=O)[C@@H](NC(=O)CNC(=O)/C=C/c1ccc(N)cc1)C(C)C)C(=O)OCC | Non-Toxic | –
29 | inactive | CCCCCCCCCCCCCCCCCC(=O)Oc1ccc(/C=C/C(=O)NCC(=O)N[C@H](C(=O)N[C@H](CCC(=O)OC2CCCC2)C(=O)OC2CCCC2)C(C)C)cc1OC | Non-Toxic | –
30 | inactive | CCCCCCCCCCCCCCCCCC(=O)Oc1ccc(/C=C/C(=O)NCC(=O)N[C@@H](COCc2ccccc2)C(=O)N[C@H](CCC(=O)OCC)C(=O)OCC)cc1OC | Non-Toxic | –
31 | inactive | CCCCCCCCCCCCCCCCCC(=O)Oc1ccc(/C=C/C(=O)NCC(=O)N[C@@H](CO)C(=O)N[C@H](CCC(=O)OCC)C(=O)OCC)cc1OC | Non-Toxic | –
32 | inactive | CCOC(=O)[C@@H](CCC(=O)N[C@@H](CCCCN)C(=O)OC)NC(=O)[C@@H](NC(=O)CNC(=O)/C=C/c1ccc(O)c(OC)c1)C(C)C | Non-Toxic | –
33 | inactive | CCOC(=O)CC[C@@H](NC(=O)[C@@H](NC(=O)CNC(=O)C1CC1c1ccc(O)c(OC)c1)C(C)C)C(=O)OCC (some centres undefined) | Non-Toxic | –
